How the values were obtained:
[1] = molecular target: T1, Aromatase (Homo sapiens, UniProt P11511); assay: Inhibition of human placental microsomal aromatase assessed as inhibition of [C14]estrone/[C14]estradiol formation using 1.25 uM [C14]androstenedione substrate at 12.5 uM by liquid scintillation counting
T1 sequence (P11511 whole entry): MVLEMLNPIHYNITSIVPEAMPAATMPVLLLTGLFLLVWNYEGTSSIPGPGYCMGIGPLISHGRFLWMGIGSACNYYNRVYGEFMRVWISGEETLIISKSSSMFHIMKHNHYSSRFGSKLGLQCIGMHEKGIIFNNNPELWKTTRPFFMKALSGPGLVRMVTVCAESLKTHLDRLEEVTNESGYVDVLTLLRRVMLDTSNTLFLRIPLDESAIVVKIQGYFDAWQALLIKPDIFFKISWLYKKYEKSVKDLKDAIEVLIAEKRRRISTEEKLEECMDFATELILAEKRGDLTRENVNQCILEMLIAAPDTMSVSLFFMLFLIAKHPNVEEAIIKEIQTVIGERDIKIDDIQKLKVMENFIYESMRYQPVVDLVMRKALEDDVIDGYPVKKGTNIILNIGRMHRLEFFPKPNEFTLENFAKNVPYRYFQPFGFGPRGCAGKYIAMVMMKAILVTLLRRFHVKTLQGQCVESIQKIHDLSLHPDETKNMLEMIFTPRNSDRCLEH
Method in brief: (§1)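 Screen, run in duplicate: [14C]androstenedione 1.25 μM with inhibitor at 6.25 or 12.5 μM, human placental microsomes (0.25 mg protein/3.0 mL), NADPH-generating system (NADP+ 1.71 mM, glucose 6-phosphate 2.85 mM, G6PDH) in 0.1 M phosphate pH 7.0. 5 min preincubation, then 15.0 min at 37 °C; estrogens separated on alumina TLC and counted; expressed as percent inhibition versus uninhibited controls.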

[2] = molecular target: T1, Aromatase; assay: Inhibition of human placental microsomal aromatase assessed as inhibition of [C14]estrone/[C14]estradiol formation using 1.25 uM [C14]androstenedione substrate at 6.25 uM by liquid scintillation counting; method in brief: as §1
[3] = molecular target: T1, Aromatase; assay: Apparent inhibition of human placental microsomal aromatase assessed as [C14]estrone/[C14]estradiol formation using 0.075 to 0.515 uM [C14]androstenedione substrate by liquid scintillation counting; conditions: read-out: Ki(app)
Method in brief: (§2)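 Twice-washed human term placental microsomes (0.25 mg protein) in 3.5 mL 0.1 M sodium phosphate pH 7.0 with NADP+ 1.71 mM, glucose 6-phosphate 2.85 mM, G6PDH 1.0 unit; [14C]androstenedione 0.075–0.515 μM plus one inhibitor level; 37 °C, 8.0 min (<10% product). Estrogens extracted with ethyl acetate, alumina TLC, counted; duplicates; apparent Ki and inhibition type from weighted Lineweaver-Burk.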

[4] = molecular target: T1, Aromatase; assay: Competitive inhibition of human placental microsomal aromatase assessed as [C14]estrone/[C14]estradiol formation using [C14]androstenedione substrate by liquid scintillation counting; method in brief: as §2

| SMILES | inhibition at 12.5 µM [1] [%] | inhibition at 6.25 µM [2] [%] | Ki [3] [nM] | inhibition (INH) [4] |
| --- | --- | --- | --- | --- |
| C[C@]12CCC(=O)C=C1C[C@@H](SCc1ccccc1)[C@@H]1[C@@H]2CC[C@]2(C)C(=O)CC[C@@H]12 | 84.1 | 66.7 | 69 | Active |
| C[C@@]12C(=CC(=O)C[C@@H]1Sc1ccccc1)CC[C@@H]1[C@@H]2CC[C@]2(C)C(=O)CC[C@@H]12 | 24.2 | 21.2 |  |  |
| C[C@]12CCC(=O)C=C1C[C@@H](Sc1ccccc1)[C@@H]1[C@@H]2CC[C@]2(C)C(=O)CC[C@@H]12 | 46.7 | 45.3 |  |  |
| C[C@]12CCC(=O)C=C1C[C@@H](Sc1ccc(N)cc1)[C@@H]1[C@@H]2CC[C@]2(C)C(=O)CC[C@@H]12 | 95 | 55.6 | 18 | Active |
| COc1ccc(S[C@@H]2CC3=CC(=O)CC[C@]3(C)[C@H]3CC[C@]4(C)C(=O)CC[C@H]4[C@H]23)cc1 | 64.9 | 35.3 |  |  |
| COc1ccc(CS[C@@H]2CC3=CC(=O)CC[C@]3(C)[C@H]3CC[C@]4(C)C(=O)CC[C@H]4[C@H]23)cc1 | 63 | 64 | 31 | Active |
| CCN(CC)c1ccc(CS[C@@H]2CC3=CC(=O)CC[C@]3(C)[C@H]3CC[C@]4(C)C(=O)CC[C@H]4[C@H]23)cc1 | 42.3 | 45.1 |  |  |
| C[C@]12CCC(=O)C=C1C[C@@H](SCCCc1ccccc1)[C@@H]1[C@@H]2CC[C@]2(C)C(=O)CC[C@@H]12 | 66.4 | 68.4 |  |  |
| C[C@@]12C(=CC(=O)C[C@@H]1SCc1ccccc1)CC[C@@H]1[C@@H]2CC[C@]2(C)C(=O)CC[C@@H]12 | 15.5 | 20.8 |  |  |
| C[C@]12CCC(=O)C=C1C[C@@H](SCCc1ccccc1)[C@@H]1[C@@H]2CC[C@]2(C)C(=O)CC[C@@H]12 | 82.8 | 75.7 | 62 | Active |
| CCCCS[C@@H]1CC2=CC(=O)CC[C@]2(C)[C@H]2CC[C@]3(C)C(=O)CC[C@H]3[C@H]12 | 74.1 | 62.4 | 57 | Active |
| CCN(CC)c1ccc(CS[C@H]2CC(=O)C=C3CC[C@@H]4[C@H](CC[C@]5(C)C(=O)CC[C@@H]45)[C@]32C)cc1 | 36.3 | 32.2 |  |  |
| CCOC(=O)CS[C@@H]1CC2=CC(=O)CC[C@]2(C)[C@H]2CC[C@]3(C)C(=O)CC[C@H]3[C@H]12 | 72.4 |  |  |  |
